Measured values published in ChEMBL document CHEMBL1240512, “Discovery of a potent and selective noncovalent linear inhibitor of the hepatitis C virus NS3 protease (BI 201335)” (J Med Chem, 2010).

Assays:
[1] = Cmax in rat at 5 mg/kg, po; assay type: ADME, organism-based; set-up: dose 5 mg/kg, route oral; conditions: in vivo
Procedure, shortened: (§1)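 Male Sprague-Dawley rats (275-300 g), fasted overnight with 10% dextrose in water; single oral gavage 5 mg/kg in 0.5% Methocel/0.3% Tween-80 (10 mL/kg). Carotid cannula sampling at 0-8 h; plasma pooled from three rats per time point, solid-phase extracted, LC-MS quantified; noncompartmental analysis. F derived using the 2 mg/kg iv arm.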

[2] = Volume of distribution at steady state in rat at 2 mg/kg, iv; assay type: ADME, organism-based; set-up: dose 2 mg/kg, route intravenous; conditions: in vivo, read-out: Vdss
Procedure, shortened: (§2)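 Male Sprague-Dawley rats (275-300 g), fasted overnight with 10% dextrose water access, given 2 mg/kg intravenously. Blood drawn via right carotid cannula at 5 min and 0.25-8 h; plasma pooled from three animals per time point, solid-phase extraction, LC-MS measurement; parameters from noncompartmental analysis.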

[3] = Oral bioavailability in rat at 5 mg/kg; assay type: ADME, organism-based; conditions: in vivo; procedure, shortened: as §1
[4] = Inhibition of HCV NS3 protease; set-up: species or system Hepacivirus hominis
Procedure, shortened: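 Genotype 1b NS3-NS4A (0.5 nM) with 5 μM fluorogenic depsipeptide substrate anthranilyl-DDIVPAbu[C(O)-O]AMY(3-NO2)-TW-OH in 50 mM Tris-HCl pH 8.0, 0.25 M sodium citrate, 0.01% dodecyl maltoside, 1 mM TCEP, 5% DMSO; 60-70 min at 23 °C, stopped with 1 M MES pH 5.8; product fluorescence read; IC50 from percent inhibition by nonlinear fit.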

Hepatitis C virus = test: Antiviral activity against HCV Con1 by cell based-luciferase reporter gene assay; assay type: functional, organism-based, Hepacivirus hominis
Procedure, shortened: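 Bicistronic luciferase reporter replicon cells (Con1 genotype 1b NS2-NS5B) exposed to compound for 72 h; luciferase read with Bright-Glo substrate by luminescence. EC50 fitted by nonlinear regression.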

[5] = Clearance in rat at 2 mg/kg, iv; assay type: ADME, organism-based; set-up: dose 2 mg/kg, route intravenous; conditions: in vivo; procedure, shortened: as §2
[6] = Half life in rat at 2 mg/kg, iv; assay type: ADME, organism-based; set-up: dose 2 mg/kg, route intravenous; conditions: in vivo; procedure, shortened: as §2
[7] = AUC (0 to infinity) in rat at 5 mg/kg, po; assay type: ADME, organism-based; set-up: time infinity, dose 5 mg/kg, route oral; conditions: plasma; procedure, shortened: as §1

Structure (SMILES)	Cmax [1]	Vd [2]	bioavailability [3]	IC50 [4]	EC50 (Hepatitis C virus)	clearance [5]	half-life [6]	AUC(0-inf) [7]
C=C[C@@H]1C[C@]1(NC(=O)[C@@H]1C[C@@H](Oc2cc(-c3csc(NC(C)C)n3)nc3cc(OC)ccc23)CN1C(=O)[C@@H](NC(=O)OC1CCCC1)C(C)(C)C)C(=O)O	790 nM	3.7 L/kg	54%	14 nM	45 nM	24 mL/min/kg	2.6 h	2.4 µM·h
C=C[C@@H]1C[C@]1(NC(=O)[C@@H]1C[C@@H](Oc2cc(-c3csc(NC(=O)C(C)C)n3)nc3c(Br)c(OC)ccc23)CN1C(=O)[C@@H](NC(=O)OC1CCCC1)C(C)(C)C)C(=O)O [FALDAPREVIR]				3 nM	3 nM			
C=C[C@@H]1C[C@]1(NC(=O)[C@@H]1C[C@@H](Oc2cc(-c3csc(NC(=O)OC(C)C)n3)nc3c(Br)c(OC)ccc23)CN1C(=O)[C@@H](NC(=O)OC1CCCC1)C(C)(C)C)C(=O)O				6 nM	6 nM			
C=C[C@@H]1C[C@]1(NC(=O)[C@@H]1C[C@@H](Oc2cc(-c3csc(NC(C)C)n3)nc3c(C)c(OC)ccc23)CN1C(=O)[C@@H](NC(=O)OC1CCCC1)C(C)(C)C)C(=O)O				15 nM	40 nM			
C=C[C@@H]1C[C@]1(NC(=O)[C@@H]1C[C@@H](Oc2cc(-c3csc(NC(=O)CC)n3)nc3c(Cl)c(OC)ccc23)CN1C(=O)[C@@H](NC(=O)OC1CCCC1)C(C)(C)C)C(=O)O				7 nM	11 nM			
C=C[C@@H]1C[C@]1(NC(=O)[C@@H]1C[C@@H](Oc2cc(-c3csc(NC(=O)CC)n3)nc3c(F)c(OC)ccc23)CN1C(=O)[C@@H](NC(=O)OC1CCCC1)C(C)(C)C)C(=O)O				7 nM	36 nM			
C=C[C@@H]1C[C@]1(NC(=O)[C@@H]1C[C@@H](Oc2cc(-c3csc(NC(=O)OC)n3)nc3c(Br)c(OC)ccc23)CN1C(=O)[C@@H](NC(=O)OC1CCCC1)C(C)(C)C)C(=O)O				6 nM	3 nM			
C=C[C@@H]1C[C@]1(NC(=O)[C@@H]1C[C@@H](Oc2cc(-c3csc(NC(=O)CC)n3)nc3c(C)c(OC)ccc23)CN1C(=O)[C@@H](NC(=O)OC1CCCC1)C(C)(C)C)C(=O)O	820 nM	1.8 L/kg	56%	10 nM	17 nM	15 mL/min/kg	1.7 h	3.5 µM·h
C=C[C@@H]1C[C@]1(NC(=O)[C@@H]1C[C@@H](Oc2cc(-c3csc(NC(C)C)n3)nc3cc(OC)ccc23)CN1C(=O)[C@@H](NC(=O)OC1CCCCC1)C(C)(C)C)C(=O)O				18 nM	90 nM			
C=C[C@@H]1C[C@]1(NC(=O)[C@@H]1C[C@@H](Oc2cc(-c3csc(NC(C)C)n3)nc3cc(OC)ccc23)CN1C(=O)[C@@H](NC(=O)OC1CCC1)C(C)(C)C)C(=O)O				12 nM	110 nM			
C=C[C@@H]1C[C@]1(NC(=O)[C@@H]1C[C@@H](Oc2cc(-c3csc(NC(C)C)n3)nc3cc(OC)ccc23)CN1C(=O)[C@@H](O)C(C)(C)C)C(=O)O				320 nM				
COc1ccc2c(O[C@@H]3C[C@H]4C(=O)N[C@]5(C(=O)O)C[C@H]5/C=C\CCCCC[C@H](NC(=O)OC5CCCC5)C(=O)N4C3)cc(-c3csc(NC(C)C)n3)nc2c1 [CILUPREVIR]				3 nM	2 nM			
C=C[C@@H]1C[C@]1(NC(=O)[C@@H]1C[C@@H](Oc2cc(-c3csc(NC(C)C)n3)nc3cc(OC)ccc23)CN1C(=O)[C@@H](NC(=O)OC(C)(C)C)C(C)(C)C)C(=O)O				43 nM				
C=C[C@@H]1C[C@]1(NC(=O)[C@@H]1C[C@@H](Oc2cc(-c3csc(NC(C)=O)n3)nc3cc(OC)ccc23)CN1C(=O)[C@@H](NC(=O)OC1CCCC1)C(C)(C)C)C(=O)O				5 nM	34 nM			
C=C[C@@H]1C[C@]1(NC(=O)[C@@H]1C[C@@H](Oc2cc(-c3csc(NC(=O)CC)n3)nc3c(Br)c(OC)ccc23)CN1C(=O)[C@@H](NC(=O)OC1CCCC1)C(C)(C)C)C(=O)O				7 nM	5 nM			
C=C[C@@H]1C[C@]1(NC(=O)[C@@H]1C[C@@H](Oc2cc(-c3ccccc3)nc3cc(OC)ccc23)CN1C(=O)[C@@H](NC(=O)OC1CCCC1)C(C)(C)C)C(=O)O				14 nM	550 nM			
C=C[C@@H]1C[C@]1(NC(=O)[C@@H]1C[C@@H](Oc2cc(-c3csc(NC(C)=O)n3)nc3c(C)c(OC)ccc23)CN1C(=O)[C@@H](NC(=O)OC1CCCC1)C(C)(C)C)C(=O)O				8 nM	19 nM			
C=C[C@@H]1C[C@]1(NC(=O)[C@@H]1C[C@@H](Oc2cc(-c3csc(NC(=O)CC(C)(C)C)n3)nc3cc(OC)ccc23)CN1C(=O)[C@@H](NC(=O)OC1CCCC1)C(C)(C)C)C(=O)O	1100 nM	0.83 L/kg	39%	17 nM	68 nM	14 mL/min/kg	1.2 h	2.8 µM·h
